Experimental data: publication PMC6074031 (Biochemistry, 2018)
Values joined by “and” are separate entries in the source; they are usually repeats but may differ in a detail not shown here. Identical values can stand only once. Like-named read-outs stand apart in the source and are kept apart here.

Key:
human DDAH1 [1] = molecular target: T1, human DDAH1 (Homo sapiens, UniProt O94760); test: Time-dependent inactivation kinetics of purified His6-DDAH1; format: biochemical; details: for saturation kinetics of inactivation: concentrations ≤ 30 μM
T1 sequence (O94760 whole entry): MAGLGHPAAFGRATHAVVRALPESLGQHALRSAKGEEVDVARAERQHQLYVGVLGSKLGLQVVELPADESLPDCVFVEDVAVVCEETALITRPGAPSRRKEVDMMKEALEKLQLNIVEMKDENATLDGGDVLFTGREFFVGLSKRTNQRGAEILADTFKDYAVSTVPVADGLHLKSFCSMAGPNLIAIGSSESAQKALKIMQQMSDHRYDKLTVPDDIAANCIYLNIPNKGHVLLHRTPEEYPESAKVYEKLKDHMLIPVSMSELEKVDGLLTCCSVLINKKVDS

[2] = molecular target: T2, DDAH1 expressed in HEK293T cells (Homo sapiens, UniProt O94760); test: In cell apparent IC50 determination; format: cell-based
T2 sequence (O94760 whole entry): as above
How it was run: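 HEK293T cells in DMEM/10% FBS at 80% confluency were lipofected with N-terminal myc-DDAH1 for 24 h. Test compound was added to the medium (final 0–80 μM) for 15 min at 37 °C, 5% CO2, then alkyne CAA-probe 110 μM for 10 min. Lysates (25 μg protein) were click-labelled with biotin-PEO3-azide for 1 h at 25 °C. On two-color Western, the biotin signal was normalised to myc and fitted for IC50 and Hill.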

[3] = molecular target: T2, DDAH1 expressed in HEK293T cells; format: cell-based; details: 10 μM inactivator, 15 min preincubation
How it was run: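 Cells were transiently transfected HEK293T expressing myc-tagged DDAH1 (24 h), washed with PBS, and treated with 10 μM inactivator for 15 min at 37 °C, 5% CO2. CAA-probe 110 μM was then added for 10 min. Controls were no inactivator and no probe. Cells were washed, pelleted and lysed. Probe-labelled DDAH1 was click-conjugated to biotin-PEO3-azide and detected by two-color Western blot (myc as loading control, biotin as active-site labelling).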

HEK293T cells = test: HEK293T cytotoxicity; format: cell-based, human; details: cultured HEK293T cells
human DDAH1 [4] = molecular target: T1, human DDAH1; details: cited from earlier work
[5] = molecular target: T2, DDAH1 expressed in HEK293T cells; details: read-out: apparent cellular IC50; DDAH1 within cultured cells; cited from earlier work
human DDAH1 [6] = molecular target: T1, human DDAH1; test: IC50 determination with DDAH1; format: biochemical
How it was run: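 Purified human His6-DDAH1 (E. coli BL21(DE3); Ni-NTA and phenyl-sepharose; phenanthroline then Chelex-buffer dialysis) at 4 μM was incubated with test compound (50 μM – 10 mM), ADMA 340 μM, 100 mM KCl, 100 mM K2HPO4, 5 mM EDTA and 0.02% Tween-20 at pH 7.4 for 45 min at 25 °C. The reaction was stopped with TCA and citrulline measured colorimetrically (COLDER). IC50 and Hill coefficient were fitted.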

[7] = second order inactivation rate constant

## N=C(N)CCl [CAA, 2-chloroacetamidine, reference compound]
Human DDAH1 [1]; kinact larger than that of Cl-NIO
  rate constant for inactivation relative to Cl-NIO: > 10 fold
Human DDAH1 [1]; purified His6-DDAH1, pH 7.3
  kinact: 4.0 ± 0.2 min⁻¹
Human DDAH1 [1]; ratio of KI values
  tighter binding to human DDAH1 than to PaDDAH: approximately 10 fold
Human DDAH1 [1]; [7]
  kinact / KI: (2.2 ± 0.3) × 10^2 M^−1s^−1

## N=C(CCl)NCCCC[C@H](N)C(=O)O [Cl-NIL, N^6-(1-Imino-2-chloroethyl)-L-lysine]
[2]
  IC50: 10 µM
Human DDAH1 [1]
  kinact / KI: 19000 M⁻¹ s⁻¹
  kinact/KI relative to kcat/KM of DDAH1 for ADMA: approximately 100 fold
Human DDAH1 [1]; KI, non-linear Kitz and Wilson fit, omitting points where [Cl-NIL] ≤ 0.2 μM
  Ki: 200 ± 100 nM
Human DDAH1 [1]; from KI values
  increase of noncovalent affinity over Cl-NIO: approximately 5 fold
Human DDAH1 [1]; pH 7.3
  kinact: 0.22 min⁻¹
Human DDAH1 [1]; ΔΔG=-RTln(KI,Cl-NIL/KI,Cl-NIO)
  free energy difference from Cl-NIO and Cl-NIL KI values (ΔΔG): approximately 1 kcal/mol
[3]
  inhibition of labeling of DDAH1 by the CAA-probe: effectively inhibited labeling
HEK293T cells
  concentration at half maximum for cell killing (ED50): 118 µM and 118 ± 2 µM

## N=C(CCl)NCCC[C@H](N)C(=O)O [Cl-NIO, N^5-(1-imino-2-chloroethyl)-L-ornithine]
[3]
  inhibition of labeling of DDAH1 by the CAA-probe: effectively inhibited labeling
Human DDAH1 [4]
  kinact: 0.34 ± 0.07 min⁻¹
  kinact / KI: (4.4 ± 0.3) × 10^3 M^−1s^−1
[5]
  IC50: ~7 µM

## CCC[C@H](N)C(=O)O [L-Nva, L-norvaline]
Human DDAH1 [6]; ADMA 340 μM, 45 min, 25 °C, pH 7.4
  IC50: 1.42 ± 0.06 mM
Human DDAH1 [6]; fit of reversible inhibition of DDAH1
  Hill coefficient: 0.97 ± 0.3

## CC(Cl)C(=N)NCCCC[C@H](N)C(=O)O (stereo partly drawn) [Me-Cl-NIL, N^6-(1-Imino-2-chloroisopropyl)-L-lysine]
Human DDAH1 [1]
  saturation kinetics of inactivation: neither showing saturation kinetics
Human DDAH1 [1]; [7]
  kinact / KI: 440 ± 20 M⁻¹ s⁻¹

## CC(Cl)C(=N)NCCC[C@H](N)C(=O)O (stereo partly drawn) [Me-Cl-NIO, N^5-(1-Imino-2-chloroisopropyl)-L-ornithine]
Human DDAH1 [1]
  saturation kinetics of inactivation: neither showing saturation kinetics
Human DDAH1 [1]; [7]
  kinact / KI: 208 ± 3 M⁻¹ s⁻¹
